Results published in PMC5600292 (Biochimica et biophysica acta, 2017).
Where two headings read alike, the source gives them in different places.

B1: FXIII V34: full-length recombinant FXIII-A V34 expressed in E. coli (protein, UniProt P00488 1-732, looked up)
chain: MSETSRTAFGGRRAVPPNNSNAAEDDLPTVELQGVVPRGVNLQEFLNVTSVHLFKERWDTNKVDHHTDKYENNKLIVRRGQSFYVQIDFSRPYDPRRDLFRVEYVIGRYPQENKGTYIPVPIVSELQSGKWGAKIVMREDRSVRLSIQSSPKCIVGKFRMYVAVWTPYGVLRTSRNPETDTYILFNPWCEDDAVYLDNEKEREEYVLNDIGVIFYGEVNDIKTRSWSYGQFEDGILDTCLYVMDRAQMDLSGRGNPIKVSRVGSAMVNAKDDEGVLVGSWDNIYAYGVPPSAWTGSVDILLEYRSSENPVRYGQCWVFAGVFNTFLRCLGIPARIVTNYFSAHDNDANLQMDIFLEEDGNVNSKLTKDSVWNYHCWNEAWMTRPDLPVGFGGWQAVDSTPQENSDGMYRCGPASVQAIKHGHVCFQFDAPFVFAEVNSDLIYITAKKDGTHVVENVDATHIGKLIVTKQIGGDGMMDITDTYKFQEGQEEERLALETALMYGAKKPLNTEGVMKSRSNVDMDFEVENAVLGKDFKLSITFRNNSHNRYTITAYLSANITFYTGVPKAEFKKETFDVTLEPLSFKKEAVLIQAGEYMGQLLEQASLHFFVTARINETRDVLAKQKSTVLTIPEIIIKVRGTQVVGSDMTVTVEFTNPLKETLRNVWVHLDGPGVTRPMKKMFREIRPNSTVQWEEVCRPWVSGHRKLIASMSSDSLRHVYGELDVQIQRRPSM
modifications: full-length

Key:
[1] = target: T1, human recombinant thrombin I174A (Homo sapiens, UniProt P00734, I542A); assay: HPLC-based kinetic assay of FXIII AP hydrolysis, I174A thrombin; assay type: biochemical; settings: for kcat/Km / Km / kcat: I174A IIa, HPLC assay, pH 7.4, 25 °C, average of at least three independent experiments ± SEM; for Km / kcat: SEM
In short: (§1)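 Synthetic Ac-/-NH2 FXIII (28–41) AP peptides (V34, L34, F34, W34, Y34) were used at 75–2500 µM final in 50 mM H3PO4, 100 mM NaCl, 0.1% PEG, pH 7.4, 25 °C. Recombinant human thrombin (6 nM–1 µM) started the reaction; aliquots were quenched with 12.5% H3PO4, keeping hydrolysis below 17% in 30 min. The (28–37) product was quantified by RP-HPLC against calibration curves. Initial velocities were fitted to V = Vmax/(1+Km/[S]), kcat taken from thrombin concentration, in triplicate.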

[2] = target: T2, human recombinant thrombin wild-type (WT) (Homo sapiens, UniProt P00734); settings: WT IIa, mean ± SEM, cited from earlier work; for Km / kcat: SEM
[3] = target: human recombinant thrombin W60dA (Homo sapiens, UniProt P00734, W413A); settings: W60dA IIa, mean ± SEM, cited from earlier work; for Km / kcat: SEM
[4] = target: T3, human recombinant thrombin L99A (Homo sapiens, UniProt P00734, L459A); settings: cited from earlier work; for Km / kcat / kcat/Km: L99A IIa, mean ± SEM; for Km / kcat: SEM
[5] = target: human recombinant thrombin W215A (Homo sapiens, UniProt P00734, W590A); settings: cited from earlier work; for Km / kcat / kcat/Km: W215A IIa, mean ± SEM; for Km / kcat: SEM; for fold reduction of kcat/Km relative to WT thrombin: prior studies
[6] = target: human recombinant thrombin W215A/E217A (WE) (Homo sapiens, UniProt P00734, E592A/W590A); settings: cited from earlier work; for Km / kcat / kcat/Km: WE (W215A/E217A) IIa, mean ± SEM; for Km / kcat: SEM; for fold decrease in Km relative to WT thrombin: WE thrombin
[7] = test system: human recombinant thrombin Y60aA; settings: cited from earlier work; for Km / kcat / kcat/Km: Y60aA IIa, mean ± SEM; for Km / kcat: SEM; for fold decrease in kcat relative to WT thrombin / fold increase in Km relative to WT thrombin: Y60aA thrombin
[8] = target: T1, human recombinant thrombin I174A; settings: cited from earlier work; for Km / kcat / kcat/Km: I174A IIa, mean ± SEM; for Km / kcat: SEM
[9] = target: T2, human recombinant thrombin wild-type (WT); assay: HPLC-based kinetic assay of thrombin-catalyzed hydrolysis of FXIII; assay type: biochemical; settings: WT IIa, pH 7.4, 25 °C, average of at least three independent experiments ± SEM
In short: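 Recombinant human thrombin hydrolysed acetylated, amidated FXIII (28–41) activation peptides with V, L, F, W or Y at position 34 (final 75–2500 µM). Reactions ran at 25 °C in 50 mM H3PO4, 100 mM NaCl, 0.1% PEG, pH 7.4, with 6 nM–1 µM thrombin, and kept <17% hydrolysis in 30 min. Timed aliquots were quenched with 12.5% H3PO4. The (28–37) product was quantified by C18 RP-HPLC against calibration curves, giving initial velocities. These were fit to V = Vmax/(1 + Km/[S]), and kcat came from thrombin concentration. Runs were in triplicate.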

[10] = target: T3, human recombinant thrombin L99A; assay: HPLC-based kinetic assay of FXIII AP hydrolysis, L99A thrombin; assay type: biochemical; settings: L99A IIa, HPLC assay, pH 7.4, 25 °C, average of at least three independent experiments ± SEM
In short: as §1

[11] = test system: WT recombinant human thrombin; assay: Gel electrophoresis; assay type: biochemical; settings: 1 µM FXIII variant, 30 nM thrombin, 37°C
In short: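 Full-length FXIII-A V34X variants were expressed GST-tagged in E. coli BL21(DE3) Gold by auto-induction, then freed from the tag by on-column PreScission digestion. 1 µM variant was incubated with 30 nM WT recombinant human thrombin at 37°C. Aliquots were taken at 1–30 min, quenched with 6 µM PPACK plus reducing buffer, and frozen at −80°C. Samples ran on 8% SDS-PAGE with Coomassie stain; densitometry followed the 83 kDa intact and 79 kDa cleaved bands.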

Row | Molecule | kcat/Km [1] [M⁻¹ s⁻¹] | Km [1] [µM] | kcat [1] [s⁻¹] | Km [2] [µM] | kcat [2] [s⁻¹] | kcat/Km [2] [M⁻¹ s⁻¹] | Km [3] [µM] | kcat [3] [s⁻¹] | kcat/Km [3] [M⁻¹ s⁻¹] | Km [4] [µM] | kcat [4] [s⁻¹] | kcat/Km [4] [M⁻¹ s⁻¹] | fold decrease in kcat relative to WT thrombin ([4]; L99A thrombin) | Km [5] [µM] | kcat [5] [s⁻¹] | kcat/Km [5] [M⁻¹ s⁻¹] | fold reduction of kcat/Km relative to WT thrombin ([5]; W215A thrombin) [fold] | Km [6] [µM] | kcat [6] [s⁻¹] | kcat/Km [6] [M⁻¹ s⁻¹] | further results
1 | Ac-TVELQGFVPRGVNL- NH2 [FXIII (28–41) F34 AP] | 6600 ± 690 | 920 ± 88 | 6.08 ± 0.25 | 442 ± 93 | 6.27 ± 0.54 | 14000 ± 3000 | 435 ± 98 | 1.46 ± 0.15 | 3400 ± 800 | 570 ± 125 | 2.71 ± 0.3 | 4800 ± 120 | 2 fold | 437 ± 81 | 1.97 ± 0.14 | 4500 ± 900 | 3 | 190 ± 43 | 0.07 ± 0.007 | 360 ± 80 | fold decrease in kcat relative to WT thrombin ([5]; W215A thrombin): 3 fold; fold decrease in Km relative to WT thrombin [6]: 2 fold
2 | Ac-TVELQGLVPRGVNL-NH2 [FXIII (28–41) L34 AP] | – | – | – | 315 ± 42 | 22.9 ± 0.003 | 73000 ± 1200 | 1000 ± 201 | 5.07 ± 0.021 | 5100 ± 1000 | 1930 ± 354 | 5.94 ± 0.02 | 3100 ± 200 | 3–4 fold | 3620 ± 470 | 5.31 ± 0.002 | 1500 ± 200 | – | 142 ± 28 | 0.052 ± 0.003 | 370 ± 100 | Km [7]: 696 ± 116 µM; kcat [7]: 0.37 ± 0.012 s⁻¹; kcat/Km [7]: 530 ± 120 M⁻¹ s⁻¹; fold decrease in kcat relative to WT thrombin [7]: 54 to 61 fold; fold increase in Km relative to WT thrombin [7]: 2 fold; fold advantage in kcat/Km relative to V34 ([4]; L99A thrombin): 7 fold; Km [8]: 1110 ± 247 µM; kcat [8]: 10.2 ± 0.04 s⁻¹; kcat/Km [8]: 9100 ± 2000 M⁻¹ s⁻¹; fold decrease in kcat relative to WT thrombin ([8]; I174A thrombin): 2 fold; fold decrease in Km relative to WT thrombin [6]: 2 fold
3 | Ac-TVELQGVVPRGVNL-NH2 [FXIII (28–41) V34 AP] | – | – | – | 298 ± 42 | 2.57 ± 0.005 | 8600 ± 1000 | 1380 ± 422 | 0.86 ± 0.046 | 630 ± 190 | 2070 ± 414 | 0.89 ± 0.07 | 430 ± 100 | 3–4 fold | 2370 ± 372 | 5.53 ± 0.017 | 2300 ± 700 | 4 | 745 ± 98 | 0.117 ± 0.008 | 160 ± 20 | Km [7]: 678 ± 120 µM; kcat [7]: 0.048 ± 0.0032 s⁻¹; kcat/Km [7]: 71 ± 13 M⁻¹ s⁻¹; fold decrease in kcat relative to WT thrombin [7]: 54 to 61 fold; fold increase in Km relative to WT thrombin [7]: 2 fold; Km [8]: 204 ± 36 µM; kcat [8]: 5.37 ± 0.01 s⁻¹; kcat/Km [8]: 26000 ± 100 M⁻¹ s⁻¹; fold increase in kcat relative to WT thrombin ([8]; I174A thrombin): 2 fold
4 | Ac-TVELQGYVPRGVNL-NH2 [FXIII (28–41) Y34 AP] | 3300 ± 2000 | 349 ± 120 | 1.17 ± 0.16 | – | – | – | – | – | – | – | – | – | – | – | – | – | – | – | – | – | kcat/Km [9]: 4600 ± 900 M⁻¹ s⁻¹; Km ([9]; SEM): 484 ± 88 µM; kcat ([9]; SEM): 2.23 ± 0.18 s⁻¹; kcat/Km [10]: 39000 ± 9800 M⁻¹ s⁻¹; Km ([10]; SEM): 347 ± 80 µM; kcat ([10]; SEM): 13.5 ± 1.4 s⁻¹; fold decrease in Km relative to WT thrombin ([1]; I174A thrombin, current work): 1.4 fold; fold decrease in kcat relative to WT thrombin ([1]; I174A thrombin, current work): 2 fold
5 | B1 | – | – | – | – | – | – | – | – | – | – | – | – | – | – | – | – | – | – | – | – | time at which cleavage started to be visible ([11]; SDS-PAGE): 2 min; cleavage of full-length FXIII by thrombin at 10 min ([11]; SDS-PAGE densitometry): 50%; time to full cleavage of full-length FXIII ([11]; SDS-PAGE densitometry): ~30 min
